Columns and labels:
D(1A) dopamine receptor = D(1A) dopamine receptor (Homo sapiens, UniProt P21728); assay: The binding affinity (pKi) measured against Dopamine receptor D1 using [3H]-SCH- 23390 as radioligand
Outline: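 Binding at cloned human dopamine D1 receptors expressed in LTK cells.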

[1] = target: 5-hydroxytryptamine receptor 2B (Rattus norvegicus, UniProt P30994); assay: Antagonistic affinity measured as pA2 value on 5-hydroxytryptamine 2B receptor of the rat stomach fundus; format: functional, tissue-based; conditions: read-out: pA2 (converted)
Chain of 5-hydroxytryptamine receptor 2B (P30994 whole entry): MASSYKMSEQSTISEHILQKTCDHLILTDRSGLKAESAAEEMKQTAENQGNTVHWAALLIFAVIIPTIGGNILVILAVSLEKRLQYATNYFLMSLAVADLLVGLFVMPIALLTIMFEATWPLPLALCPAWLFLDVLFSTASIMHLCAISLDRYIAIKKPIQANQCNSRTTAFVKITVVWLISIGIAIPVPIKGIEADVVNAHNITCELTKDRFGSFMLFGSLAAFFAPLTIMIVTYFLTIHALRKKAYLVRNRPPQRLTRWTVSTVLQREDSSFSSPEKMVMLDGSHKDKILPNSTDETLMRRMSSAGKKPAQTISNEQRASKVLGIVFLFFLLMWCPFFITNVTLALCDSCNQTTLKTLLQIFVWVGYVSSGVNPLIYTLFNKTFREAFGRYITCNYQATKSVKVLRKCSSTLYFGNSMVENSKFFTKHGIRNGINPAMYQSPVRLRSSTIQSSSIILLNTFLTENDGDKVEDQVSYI

Histamine H1 receptor = Histamine H1 receptor (Cavia porcellus, UniProt P31389); assay: The binding affinity (pKi) measured against histamine H1 receptor of guinea pig cerebellum using [3H]mepyramine as radioligand; format: tissue-based
Chain of Histamine H1 receptor (P31389 whole entry): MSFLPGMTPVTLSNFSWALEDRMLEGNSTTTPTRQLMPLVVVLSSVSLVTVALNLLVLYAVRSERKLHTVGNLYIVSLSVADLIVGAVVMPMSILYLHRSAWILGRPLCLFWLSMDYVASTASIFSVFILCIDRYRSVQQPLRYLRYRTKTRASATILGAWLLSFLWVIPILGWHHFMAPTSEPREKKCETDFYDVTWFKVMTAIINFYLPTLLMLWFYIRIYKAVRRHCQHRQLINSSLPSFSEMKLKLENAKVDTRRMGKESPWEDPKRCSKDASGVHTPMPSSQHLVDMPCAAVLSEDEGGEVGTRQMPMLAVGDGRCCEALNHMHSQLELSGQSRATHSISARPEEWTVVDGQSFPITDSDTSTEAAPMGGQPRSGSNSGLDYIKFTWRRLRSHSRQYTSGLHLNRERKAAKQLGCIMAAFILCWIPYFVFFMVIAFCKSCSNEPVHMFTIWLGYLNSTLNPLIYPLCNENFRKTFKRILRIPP

[2] = target: 5-hydroxytryptamine receptor 1E (Homo sapiens, UniProt P28566); assay: The binding affinity (pKi) measured against 5-hydroxytryptamine 1E receptor (cloned human receptors in CHO cells) using […] as radioligand; format: cell-based
Chain of 5-hydroxytryptamine receptor 1E (P28566 whole entry): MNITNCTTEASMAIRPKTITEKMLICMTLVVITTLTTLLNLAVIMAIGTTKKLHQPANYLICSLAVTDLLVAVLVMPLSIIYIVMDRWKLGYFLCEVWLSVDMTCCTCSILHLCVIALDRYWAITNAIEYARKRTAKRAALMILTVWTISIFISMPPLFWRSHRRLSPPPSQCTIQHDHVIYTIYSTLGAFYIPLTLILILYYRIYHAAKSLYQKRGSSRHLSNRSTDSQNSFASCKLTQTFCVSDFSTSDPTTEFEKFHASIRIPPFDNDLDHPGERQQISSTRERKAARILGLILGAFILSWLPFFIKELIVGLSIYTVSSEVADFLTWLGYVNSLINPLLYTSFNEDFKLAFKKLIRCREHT
Outline: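 Radioligand binding at cloned human 5-HT1E receptors expressed in CHO cells, labelled with [3H]-5-HT.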

[3] = target: GABA-A receptor; anion channel; assay: Inhibition of [3H]muscimol binding to Gamma-aminobutyric acid A (GABA-A) receptor of rat cortex
[4] = target: T1, Adrenergic receptor alpha-1 (Rattus norvegicus, UniProt P15823+P23944+P43140); assay: The binding affinity (pKi) measured against Alpha-1 adrenergic receptor of rat cortex using [3H]prazosin as radioligand
T1 sequence (P15823 whole entry): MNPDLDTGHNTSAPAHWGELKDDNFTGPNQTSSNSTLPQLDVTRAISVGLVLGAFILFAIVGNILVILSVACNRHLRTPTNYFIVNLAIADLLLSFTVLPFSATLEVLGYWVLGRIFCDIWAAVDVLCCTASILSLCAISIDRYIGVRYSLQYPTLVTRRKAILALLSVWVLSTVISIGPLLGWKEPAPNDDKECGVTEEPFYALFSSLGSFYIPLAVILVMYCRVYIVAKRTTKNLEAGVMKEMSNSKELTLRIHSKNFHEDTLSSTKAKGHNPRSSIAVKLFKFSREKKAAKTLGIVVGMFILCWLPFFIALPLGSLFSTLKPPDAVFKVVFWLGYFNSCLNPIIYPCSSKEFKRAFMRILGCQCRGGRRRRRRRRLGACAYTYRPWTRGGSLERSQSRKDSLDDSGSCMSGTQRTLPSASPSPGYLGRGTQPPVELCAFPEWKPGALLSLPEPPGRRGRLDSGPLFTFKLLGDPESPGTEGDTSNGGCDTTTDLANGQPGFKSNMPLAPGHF
T1 sequence (P23944 whole entry): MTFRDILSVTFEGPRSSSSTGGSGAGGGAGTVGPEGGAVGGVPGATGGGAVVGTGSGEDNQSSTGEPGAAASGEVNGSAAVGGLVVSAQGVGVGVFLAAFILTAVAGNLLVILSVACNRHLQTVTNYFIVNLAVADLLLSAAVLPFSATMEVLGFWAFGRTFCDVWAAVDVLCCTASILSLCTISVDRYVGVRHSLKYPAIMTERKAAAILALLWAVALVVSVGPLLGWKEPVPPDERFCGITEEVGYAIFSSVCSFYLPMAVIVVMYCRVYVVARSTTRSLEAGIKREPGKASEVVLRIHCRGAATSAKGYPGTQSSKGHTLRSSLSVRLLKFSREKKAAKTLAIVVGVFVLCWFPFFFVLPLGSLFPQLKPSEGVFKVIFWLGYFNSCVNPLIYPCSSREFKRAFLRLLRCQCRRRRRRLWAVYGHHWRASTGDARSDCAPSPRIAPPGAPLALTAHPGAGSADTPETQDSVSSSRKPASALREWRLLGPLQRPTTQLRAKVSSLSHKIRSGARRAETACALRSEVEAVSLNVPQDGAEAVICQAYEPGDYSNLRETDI
T1 sequence (P43140 whole entry): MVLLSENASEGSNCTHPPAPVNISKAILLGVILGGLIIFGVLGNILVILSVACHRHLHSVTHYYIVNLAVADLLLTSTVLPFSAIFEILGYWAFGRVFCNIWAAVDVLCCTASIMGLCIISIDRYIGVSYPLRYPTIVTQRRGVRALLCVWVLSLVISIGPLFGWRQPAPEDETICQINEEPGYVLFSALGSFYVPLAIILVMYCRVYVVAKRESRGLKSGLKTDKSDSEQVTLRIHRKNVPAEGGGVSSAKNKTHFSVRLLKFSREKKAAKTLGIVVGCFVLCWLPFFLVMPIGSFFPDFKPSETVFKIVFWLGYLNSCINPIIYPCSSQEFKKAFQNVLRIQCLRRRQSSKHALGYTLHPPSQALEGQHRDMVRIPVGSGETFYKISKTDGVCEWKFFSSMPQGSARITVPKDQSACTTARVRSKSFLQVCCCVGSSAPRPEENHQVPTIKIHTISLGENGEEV

D(2) dopamine receptor = D(2) dopamine receptor (Homo sapiens, UniProt P14416); assay: In vitro binding affinity was measured on Dopamine receptor D2
Chain of D(2) dopamine receptor (P14416 whole entry): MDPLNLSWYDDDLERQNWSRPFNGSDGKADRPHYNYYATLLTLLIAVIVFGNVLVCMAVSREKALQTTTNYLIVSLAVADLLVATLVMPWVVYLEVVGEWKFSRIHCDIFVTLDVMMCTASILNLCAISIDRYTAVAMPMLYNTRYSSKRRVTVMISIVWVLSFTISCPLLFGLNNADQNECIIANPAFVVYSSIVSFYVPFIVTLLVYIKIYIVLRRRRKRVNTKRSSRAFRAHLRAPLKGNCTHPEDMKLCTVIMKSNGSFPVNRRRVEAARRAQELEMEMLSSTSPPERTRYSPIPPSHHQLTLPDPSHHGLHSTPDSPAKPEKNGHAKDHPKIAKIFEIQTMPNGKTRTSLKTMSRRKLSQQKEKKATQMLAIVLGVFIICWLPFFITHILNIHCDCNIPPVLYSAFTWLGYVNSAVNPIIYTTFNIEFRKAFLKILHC

[5] = target: T2, 5-hydroxytryptamine receptor 2C (Homo sapiens, UniProt P28335); assay: (§1) Selectivity as the ratio of Ki value towards 5-hydroxytryptamine 2C receptor to that of pA2 value towards 5-hydroxytryptamine 2B receptor; format: functional
T2 sequence (P28335 whole entry): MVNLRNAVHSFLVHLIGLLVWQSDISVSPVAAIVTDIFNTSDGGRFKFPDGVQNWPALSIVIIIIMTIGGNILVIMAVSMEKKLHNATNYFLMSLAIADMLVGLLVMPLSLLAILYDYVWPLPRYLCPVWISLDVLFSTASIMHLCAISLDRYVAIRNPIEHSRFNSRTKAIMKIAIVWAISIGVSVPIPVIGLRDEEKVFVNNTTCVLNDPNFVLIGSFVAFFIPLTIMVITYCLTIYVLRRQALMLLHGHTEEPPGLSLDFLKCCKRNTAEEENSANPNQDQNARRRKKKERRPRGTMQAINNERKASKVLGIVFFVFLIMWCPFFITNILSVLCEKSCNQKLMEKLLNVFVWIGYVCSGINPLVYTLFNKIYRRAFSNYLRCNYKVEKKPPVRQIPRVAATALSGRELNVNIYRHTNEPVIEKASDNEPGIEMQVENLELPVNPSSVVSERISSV

[6] = target: 5-HT2C receptor (Homo sapiens); assay: Antagonistic binding affinity measured against 5-hydroxytryptamine 2C receptor (human clone expressed in 293 cells) using [3H]mesulergine as radioligand
[7] = target: T2, 5-hydroxytryptamine receptor 2C; assay: Antagonistic binding affinity measured against 5-hydroxytryptamine 2C receptor (human clone expressed in 293 cells) using [3H]mesulergine as radioligand; format: cell-based, HEK293
[8] = target: 5-hydroxytryptamine receptor 2A (Homo sapiens, UniProt P28223); assay: Antagonistic binding affinity measured against 5-hydroxytryptamine 2A receptor (human clone expressed in 293 cells) using [3H]ketanserin as radioligand; format: cell-based, HEK293
Chain of 5-hydroxytryptamine receptor 2A (P28223 whole entry): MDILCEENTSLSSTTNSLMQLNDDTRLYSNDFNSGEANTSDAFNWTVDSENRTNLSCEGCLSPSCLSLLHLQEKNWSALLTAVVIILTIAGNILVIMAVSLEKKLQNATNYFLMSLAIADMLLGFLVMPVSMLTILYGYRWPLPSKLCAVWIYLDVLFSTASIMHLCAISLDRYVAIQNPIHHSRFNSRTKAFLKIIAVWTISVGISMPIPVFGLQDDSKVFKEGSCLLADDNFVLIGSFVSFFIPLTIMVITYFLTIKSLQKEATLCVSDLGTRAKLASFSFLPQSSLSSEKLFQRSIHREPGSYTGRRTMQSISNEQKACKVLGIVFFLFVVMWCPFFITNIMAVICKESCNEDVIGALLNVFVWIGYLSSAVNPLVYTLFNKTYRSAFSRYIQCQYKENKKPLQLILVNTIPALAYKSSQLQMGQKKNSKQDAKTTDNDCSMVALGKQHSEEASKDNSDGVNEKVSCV

[9] = as §1; format: functional

Chain of D(1A) dopamine receptor (P21728 whole entry): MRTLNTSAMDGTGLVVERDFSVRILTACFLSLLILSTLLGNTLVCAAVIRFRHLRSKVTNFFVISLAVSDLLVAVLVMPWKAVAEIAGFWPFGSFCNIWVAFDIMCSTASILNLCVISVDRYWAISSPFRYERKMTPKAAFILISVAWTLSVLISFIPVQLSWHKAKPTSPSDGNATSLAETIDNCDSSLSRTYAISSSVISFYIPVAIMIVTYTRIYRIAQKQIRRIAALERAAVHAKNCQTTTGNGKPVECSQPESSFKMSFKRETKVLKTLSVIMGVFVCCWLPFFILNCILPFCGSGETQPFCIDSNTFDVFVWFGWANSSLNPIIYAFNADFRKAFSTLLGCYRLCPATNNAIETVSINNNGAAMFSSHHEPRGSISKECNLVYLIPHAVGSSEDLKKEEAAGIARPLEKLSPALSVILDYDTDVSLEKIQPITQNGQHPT

Row | Kb [1] [µM] | Ki [5] [µM] | Ki [6] [µM] | SMILES | also measured
1 | 0.0112 | – | – | Cc1cc(NC(=O)Nc2ccc3c(ccn3C)c2)sn1 | Ki (D(1A) dopamine receptor): > 10 µM; Ki (Histamine H1 receptor): > 10 µM; Ki [2]: > 100 µM; Log Ki [3]: > -5; Log Ki [4]: > -5.5; Ki (D(2) dopamine receptor): > 31.6 µM
2 | 0.0692 | 0.347 | > 6.31 | Cc1cc(NC(=O)Nc2ccc3c(ccn3C)c2)on1 | –
3 | 0.0389 | 0.11 | – | Cn1ccc2cc(NC(=O)Nc3cccnc3)ccc21 | –
4 | 0.0151 | – | – | Cc1cc(NC(=O)Nc2ccc3sccc3c2)sn1 | Ki [7]: 0.417 µM; Ki [8]: 6.31 µM; Selectivity [9]: 27
5 | 0.0468 | 0.0891 | > 6.31 | Cc1cc(NC(=O)Nc2ccc3sccc3c2)on1 | –

Source: ChEMBL document CHEMBL1128263, “N-(1-methyl-5-indolyl)-N'-(3-methyl-5-isothiazolyl)urea: a novel, high-affinity 5-HT2B receptor antagonist” (J Med Chem, 1995)
